# High-throughput results as filed in PubChem.
# XiGFP reactiv – activators of inactive X chromosome reactivation, primary screen, imaging, XiGFP fibroblasts, GFP high-content imaging, set 2 | actives 0.055% (n = 360,000) | activation, % at 7.58 µM | XiGFP mouse fibroblasts, % GFP-positive cells imaging, 3 d; cells co-treated with 5-aza-dC sensitizer; scaled so ellipticine positive control = 100% | AID 743238, 2013;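 active = mean normalized replicate activation at least 10% and every replicate at or above 10%; inconclusive = only one of the two criteria met; inactive = mean below 10% and not all replicates reach 10%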
#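 Material: XiGFP fibroblasts, SV40-immortalized. Buffer or medium: DMEM plus 5-aza-dC sensitizer. Compound: single concentration per compound, delivered by pin transfer. Times: 3 days compound exposure. Controls: ellipticine 6 µM.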
# FN deposition inh – inhibitors of fibronectin matrix deposition, primary screen, AH1F cells, Alexa488-fibronectin fluorescence, plate reader. AID 743247, 2014. inhibition, % at 12.6 µM. actives 0.086% (n = 350,000). AH1F fibroblasts, overnight;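 active = mean inhibition across replicates of 30% or more, regardless of how many single replicates reach that level; inconclusive = mean under 30% yet at least half of replicates reach 30%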
#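 Material: AH1F fibroblasts assembling fluorescent fibronectin matrix; amount: 10000 AH1F cells/well; medium: DMEM, 2% serum; reagent: Alexa488-fibronectin, 24 nM final in well; dosing: single compound dose, delivered by pin transfer; incubation: 1 h adhesion, overnight exposure; detection: fluorescence after three HBSS washes, excitation 485 nm, emission 525 nm; measure: fibronectin deposition inhibition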
# ARNT TACC3 PPI – disruptors of ARNT/TACC3 protein interaction, primary screen, biochemical, AlphaScreen, single concentration | Transforming acidic coiled-coil-containing protein 3 (Homo sapiens), Q9Y6A5 | AlphaScreen His-ARNT PAS-B/GST-TACC3 binding, luminescence; TACC3 fragment carries E629A point mutation | inhibition, % at 9.99 µM | actives 0.66% (n = 390,000) | AID 623870, 2012;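 active = mean inhibition of replicates at least 50% and at least half of replicates each reaching 50%; inconclusive = half or more replicates reach 50% but mean below 50%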
# DENV2 CPE rescue – inhibitors of DENV2 cytopathic effect, primary screen, cell-based, plate reader, single concentration; CPE inhibition, % at 9.99 µM; AID 651640, 2012; actives 1.7% (n = 350,000); DENV2-infected cells, cytopathic effect rescue; in the data active = CPE inhibition above about 20%, passing the limit was not always enough; inconclusive = no clear call, values can overlap the other calls; tested in BHK-21 cells
# FGF22 binding – binders of human FGF22 protein, primary screen, FGF22 synaptogenesis inhibitor project, biophysical, thermal shift, single point | activity (Tm shift, normalised), % at 9.99 µM | AID 651658, 2012 | Fibroblast growth factor 22 (Homo sapiens), Q9HCT0 | actives 1.5% (n = 340,000) | recombinant FGF22 thermal shift, SYPRO orange fluorescence; percent of sucrose octasulfate shift, DMSO zero;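 active = mean Tm shift, scaled 0 neutral to 100 positive control, at about 1.3% or above, every replicate too, limit read from the data; inconclusive = no clear call, values can overlap the other calls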
# Target sequence (Q9HCT0 whole entry, looked up): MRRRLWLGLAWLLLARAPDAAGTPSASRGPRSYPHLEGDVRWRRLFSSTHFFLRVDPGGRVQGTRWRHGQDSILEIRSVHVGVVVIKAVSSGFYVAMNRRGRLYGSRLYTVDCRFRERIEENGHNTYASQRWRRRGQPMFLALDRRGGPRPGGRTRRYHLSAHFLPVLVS
# SIRT5 inh – SIRT5 desuccinylase inhibitors, primary screen, biochemical, fluorescence imaging, single point, set 5; actives 1.1% (n = 330,000); inhibition, % at 15 µM; AID 652115, 2013; Purified SirT5, succinyl-peptide AMC, trypsin-coupled fluorescence; NAD-dependent protein deacylase sirtuin-5, mitochondrial (Homo sapiens), Q9NXA8; in the data active = inhibition above about 15%; inconclusive = no clear call, values can overlap the other calls
# Target sequence (Q9NXA8 whole entry, looked up): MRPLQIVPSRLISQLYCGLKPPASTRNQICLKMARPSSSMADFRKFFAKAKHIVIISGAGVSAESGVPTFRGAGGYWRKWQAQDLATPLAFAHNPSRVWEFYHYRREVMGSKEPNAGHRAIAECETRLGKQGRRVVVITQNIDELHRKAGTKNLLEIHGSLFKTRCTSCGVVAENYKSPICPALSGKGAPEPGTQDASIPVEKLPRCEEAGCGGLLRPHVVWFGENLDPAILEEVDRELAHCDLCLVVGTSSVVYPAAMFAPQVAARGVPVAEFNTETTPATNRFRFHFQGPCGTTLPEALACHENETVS
# ARNT Alpha ctr-1 – AlphaScreen signal interference compounds, dose response, artefact control for ARNT-TACC3 interaction inhibitor project, biochemical, luminescence, cherry-pick; His-ARNT PASB-GST AlphaScreen artifact counter-screen; AC50, µM (titrated, usually from 68 µM); shares compounds with ARNT TACC3 PPI; actives 50% (n = 1,200);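 active = every separate test run was called active for a drop in luminescence, with AC50 within twice the top valid dose, actives reach about 71 µM in these data; inconclusive = the separate test runs disagree in their calls; inactive = all runs inactive, including signal change in the wrong direction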
# ARNT Alpha ctr-2 – AlphaScreen signal interference by compounds, dose response, artefact control for ARNT/TACC3 disruptor project, biochemical, dual-tagged ARNT, dry powder | actives 70% (n = 45) | shares compounds with ARNT TACC3 PPI | Dual-tagged His-ARNT PASB-GST AlphaScreen artifact counter-screen | AID 720564, 2013 | AC50, µM;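 active = luminescence drop, with half-maximal potency fitted within twice the sample's top valid dose, cut at about 70 µM in these data; inactive = the rest, including signal moving the wrong way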
# Numbers stand for hits; 0 = inactive; ? = inconclusive; - = no result given. Rows were chosen to be rich in hits. Some 3.8% of all compounds tested hit in one or more screens of this group.
SMILES,XiGFP reactiv,FN deposition inh,ARNT TACC3 PPI,DENV2 CPE rescue,FGF22 binding,SIRT5 inh,ARNT Alpha ctr-1,others
CC(=O)NC(c1ccco1)c1cc(F)c2cccnc2c1O (configuration not stated),0,0,58,0,0,0,45µM,
COc1cc(CNCc2ccccn2)ccc1OCc1ccc(Cl)cc1,0,-,53,-,0,0,0,
CO[C@@H](CN(C)Cc1nccs1)[C@@H](C)CN([C@H](C)CO)S(=O)(=O)c1ccc(C)cc1,0,0,0,0,0,0,-,
CC(C)C(=O)NC(c1cccc([N+](=O)[O-])c1)c1ccc2cccnc2c1O (configuration not stated),0,0,63,0,0,0,17µM,
Cc1ccc(/C=N/NC(=O)CNC(=O)c2ccc(C)c([N+](=O)[O-])c2)o1,0,-,0,0,0,0,-,
CO[C@@H]1CN(C)C(=O)c2cc(NS(=O)(=O)c3cn(C)cn3)ccc2OC[C@@H](C)N(CC2CC2)C[C@@H]1C,0,0,0,0,0,0,-,
C[C@H](CO)N1C[C@H](C)[C@H](CN(C)S(=O)(=O)c2ccccc2)OCCCC[C@H](C)Oc2ccc(NC(=O)CCCN(C)C)cc2C1=O,0,0,0,0,0,0,-,
CCOC(=O)N1CCN(Cc2nc(N)nc(Nc3ccc(OC)cc3)n2)CC1,-,-,0,0,0,0,-,
C[C@@H]1CN([C@H](C)CO)C(=O)c2cc(NC(=O)C3CC3)ccc2O[C@@H]1CN(C)Cc1ccc(C(F)(F)F)cc1,0,-,0,0,0,0,-,
CNC[C@H]1Oc2ccc(NC(=O)Nc3c(C)noc3C)cc2C(=O)N([C@H](C)CO)C[C@@H]1C,0,0,0,0,0,0,-,
O=c1cc(N/N=C/c2ccccc2)[nH]c(=O)[nH]1,0,0,20.3,0,-,0,0,
Cc1ccc(NC(=O)COC(=O)c2cc(Cl)ccc2[N+](=O)[O-])cc1,0,0,0,0,0,0,-,
CCN(CC)c1ccc(Nc2nc(N3CCOCC3)c3ccccc3n2)cc1,-,0,55,-,-,-,5.7µM,
O=C(Nc1cc(F)ccc1F)N[C@@H]1CC[C@H](CCn2cc(C3CCCCC3)nn2)O[C@H]1CO,0,0,0,0,0,0,-,
O=C(O)C1Nc2c(O)cc(Cl)c([N+](=O)[O-])c2C2C=CCC12 (configuration not stated),0,0,58,0,2.7,-,31µM,
CN(C)S(=O)(=O)c1cccc(NC(=O)CSc2cccc3cccnc23)c1,0,0,64.5,0,0,0,11.8µM,
Cc1noc(C)c1S(=O)(=O)N(C)C[C@@H]1Oc2ccc(NC(=O)CCCN(C)C)cc2C(=O)N([C@H](C)CO)C[C@@H]1C,0,-,0,0,0,0,-,
COc1ccc(NC(=O)N2C[C@@H](O)COC[C@H]3O[C@@H](CC(=O)N4CCOCC4)CC[C@@H]32)cc1,0,0,0,0,0,0,-,
COC(=O)C[C@@H]1CC[C@@H](NS(=O)(=O)c2ccc(OC)cc2)[C@H](CO)O1,0,0,58.1,0,0,0,0,
COc1ccc(C(=O)Nc2nc3ccccc3[nH]2)cc1S(=O)(=O)N1CCOCC1,0,0,51,0,0,0,0,
O=C(N[C@H]1CC[C@H](CCn2cc(-c3ccccn3)nn2)O[C@H]1CO)c1cccnc1,0,-,85.0,0,0,0,43.9µM,
O=C(N[C@@H]1CC[C@H](CCn2cc(-c3ccccn3)nn2)O[C@@H]1CO)c1ccncc1,0,0,65.8,0,0,0,32.6µM,
Cc1ccc(Cn2cccc(NS(C)(=O)=O)c2=O)cc1,0,0,64,0,0,0,0,
C[C@@H]1CN([C@H](C)CO)S(=O)(=O)c2ccc(C3=CCCC3)cc2O[C@H]1CN(C)Cc1ccccn1,0,0,17,0,0,0,51µM,
Nc1nc(CN2CCN(Cc3ccccc3)CC2)nc(Nc2ccc3c(c2)OCCO3)n1,-,0,59.9,-,-,-,0,
CO[C@H]1CN(C)C(=O)c2cc(NS(=O)(=O)c3ccc(C)cc3)ccc2OC[C@H](C)N(C(=O)NC(C)C)C[C@@H]1C,0,0,0,?,0,0,-,
CC(C)c1nc2ccc(NC(=O)C3CCCCC3)cc2[nH]1,-,-,0,-,-,-,-,
CN(C)/C=C/C(=O)c1cnc(-c2ccc(Cl)cc2)s1,0,0,-,0,0,0,-,
Nc1ccc(C(=O)Nc2ccc3c(O)cc(S(=O)(=O)O)cc3c2)cc1,0,0,69.3,0,0,65.8,0,
N#C[C@@H]1[C@H](c2ccccc2)[C@@H](CO)N1C(=O)CN1CCOCC1,0,0,0,?,0,0,-,
